Published values of several laboratories.
Lines come from different studies, so protocols differ. pIC50, pKd, pKi: −log10 of the molar value.
DDB1: DNA damage-binding protein 1 (DDB1, Homo sapiens, UniProt Q16531)
Maoa: Amine oxidase [flavin-containing] A (Maoa, Mus musculus, UniProt Q64133)
EPHX2: Bifunctional epoxide hydrolase 2 (EPHX2, Homo sapiens, UniProt P34913)

CC[C@H](C)[C@@H]1NC(=O)[C@H](CC(=O)O)NC(=O)[C@H]([C@@H](C)O)NC(=O)[C@@H]2CSSC[C@@H]3NC(=O)[C@H](CC(C)C)NC(=O)[C@H](CC(N)=O)NC(=O)[C@H](CC(C)C)NC(=O)[C@H](CCCNC(=N)N)NC(=O)[C@H](Cc4ccc(O)cc4)NC(=O)[C@H](CCCCN)NC(=O)[C@H](CCSC)NC(=O)[C@H](CO)NC(=O)[C@H]([C@@H](C)O)NC(=O)[C@H](CCCNC(=N)N)NC(=O)[C@H](CSSC[C@H](NC(=O)[C@H]([C@@H](C)O)NC(=O)[C@H](CCCCN)NC(=O)[C@H](CCCNC(=N)N)NC3=O)C(=O)NCC(=O)N[C@@H](CO)C(=O)N[C@H](C(=O)O)CSSC[C@H](NC(=O)[C@@H](NC(=O)[C@@H](N)CCCNC(=N)N)[C@@H](C)O)C(=O)N[C@@H](CCCCN)C(=O)N[C@@H](CC(=O)O)C(=O)N[C@@H](CC(C)C)C(=O)N[C@@H]([C@@H](C)CC)C(=O)N3CCC[C@H]3C(=O)N[C@@H](C(C)C)C(=O)N[C@@H](CO)C(=O)N[C@@H](CCC(=O)O)C(=O)N2)NC(=O)[C@H](CCCNC(=N)N)NC1=O  pKi (Potassium voltage-gated channel subfamily A member 2 (KCNA2, Homo sapiens, UniProt P16389); ion current, inhibitor, two-electrode voltage clamp; oocytes): 8.60
O=C(C=Cc1ccccc1)Nc1cc(-c2ccnc(N3CCC(O)CC3)c2)ccn1  pKd (Estrogen receptor beta (ESR2, Homo sapiens, UniProt Q92731); binding, SPR): 5.79
CC[C@H](C)[C@H](NC(=O)[C@H](CCCCN)NC(=O)[C@@H](NC(=O)[C@H](CCCNC(=N)N)NC(=O)[C@H](CCC(=O)O)NC(=O)[C@H](CC(C)C)NC(=O)[C@H](CCC(N)=O)NC(=O)[C@H](CCCCN)NC(=O)[C@H](CC(C)C)NC(=O)[C@@H](NC(=O)[C@H](Cc1c[nH]cn1)NC(=O)[C@H](CCC(=O)O)NC(=O)[C@@H](N)CCCNC(=N)N)C(C)C)C(C)C)C(=O)N[C@@H](CO)C(=O)NCC(=O)N[C@@H](CCC(N)=O)C(=O)N[C@@H](CC(C)C)C(=O)N[C@@H](CO)C(=O)N1CCC[C@H]1C(=O)N[C@@H](CCCNC(=N)N)C(=O)N[C@@H](CC(C)C)C(=O)N[C@@H](Cc1ccccc1)C(=O)N[C@@H](CCCNC(=N)N)C(=O)N[C@@H](CCCCN)C(=O)N[C@@H](CC(C)C)C(=O)N1CCC[C@H]1C(=O)N1CCC[C@H]1C(=O)N[C@@H](CCCNC(=N)N)C(=O)N[C@H](C(=O)N[C@@H](CS)C(=O)N[C@H](C(=O)N[C@@H](CO)C(=O)O)C(C)C)C(C)C  pIC50 (DDB1; cell-free assay, FP; pH 7.5): 7.24
Cc1ccc(F)c(CNS(=O)(=O)c2cccc3cccnc23)c1  pIC50 (Maoa; enzyme activity, inhibitor, fluorescence): 5.56
S=C=NCCc1ccccc1  pIC50 (EPHX2; enzyme activity, inhibitor, fluorescence): 5.12
CC[C@H](C)[C@H](NC(=O)[C@H](CO)NC(=O)[C@H](CCC(N)=O)NC(=O)CNC(=O)[C@H](CC(C)C)NC(=O)[C@H](CO)NC(=O)[C@H](CO)NC(=O)[C@H](CCCCN)NC(=O)[C@H](Cc1ccc(O)cc1)NC(=O)[C@@H](NC(=O)[C@H](Cc1ccc(O)cc1)NC(=O)[C@H](Cc1c[nH]cn1)NC(=O)[C@H](CC(C)C)NC(=O)[C@@H](NC(=O)[C@H](CO)NC(=O)[C@@H](NC(=O)[C@H](CCC(N)=O)NC(=O)CN)[C@@H](C)O)[C@@H](C)CC)[C@@H](C)CC)C(=O)N[C@@H](Cc1c[nH]cn1)C(=O)N[C@@H](C)C(=O)N[C@@H](CCC(N)=O)C(=O)N[C@@H](CC(C)C)C(=O)N[C@@H](CCCNC(=N)N)C(=O)N[C@@H](CCC(N)=O)C(=O)N[C@@H](CS)C(=O)N[C@@H](CC(C)C)C(=O)NCC(=O)NCC(=O)NCC(=O)NCC(=O)O  pIC50 (DDB1; cell-free assay, FP; pH 7.5): 6.06
CNC(=O)c1ccc(-c2cnn3ccc(C(=O)N(C)c4ccc(Cl)c(C(=O)O)c4)cc23)cc1  pIC50 (Tyrosine-protein kinase JAK2 (JAK2, Homo sapiens, UniProt O60674); enzyme activity, inhibitor): < 4.52
C#CCN(C)CCCOc1ccc(Cl)cc1Cl  pIC50 (Maoa; enzyme activity, inhibitor, fluorescence): 7.35
C[S+]([O-])CCCN=C=S (stereo not shown)  pIC50 (EPHX2; enzyme activity, inhibitor, fluorescence): 4.69
COC(=O)c1cc(N(C)C(=O)c2ccn3ncc(-c4ccc(C(=O)O)cc4)c3c2)ccc1Cl  pIC50 (Proto-oncogene tyrosine-protein kinase receptor Ret (RET, Homo sapiens, UniProt P07949); enzyme activity, inhibitor): < 4.52
